SUMO1-SIM PPI = alters human SUMO1 binding to SIM partners. SUMO1 binding to a labelled peptide, TR-FRET, 1 h. inhibition, % at 20 µM. 360,000 tested, 0.33% active. AID 602429; in the data active = inhibition above about 37%
Target sequence (P63165 whole entry, looked up): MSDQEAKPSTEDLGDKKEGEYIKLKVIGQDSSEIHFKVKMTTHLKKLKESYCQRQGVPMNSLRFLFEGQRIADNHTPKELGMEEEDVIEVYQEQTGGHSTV
DNMT1 inh = inhibitors of human DNMT1 | P26358 | DNMT1 molecular beacon, Hinp1I cleavage, fluorescence | inhibition (reported as % activation of signal), % at 10 µM | 360,000 tested, 0.83% active | AID 588458; in the data active = inhibition above about 50%
CSN deneddyl inh = CSN deneddylation inhibition; Q92905; Purified CSN, SCF-Nedd8-OG deneddylation, fluorescence polarization; inhibition, % at 12.5 µM; 360,000 tested, 0.38% active;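 active = pattern-corrected inhibition above about 35%, with an unprinted fluorescence ratio check between 0.5 and 1.5, limit read from the data, passing the limit was not always enough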
Target sequence (Q92905 whole entry, looked up, one chain of several): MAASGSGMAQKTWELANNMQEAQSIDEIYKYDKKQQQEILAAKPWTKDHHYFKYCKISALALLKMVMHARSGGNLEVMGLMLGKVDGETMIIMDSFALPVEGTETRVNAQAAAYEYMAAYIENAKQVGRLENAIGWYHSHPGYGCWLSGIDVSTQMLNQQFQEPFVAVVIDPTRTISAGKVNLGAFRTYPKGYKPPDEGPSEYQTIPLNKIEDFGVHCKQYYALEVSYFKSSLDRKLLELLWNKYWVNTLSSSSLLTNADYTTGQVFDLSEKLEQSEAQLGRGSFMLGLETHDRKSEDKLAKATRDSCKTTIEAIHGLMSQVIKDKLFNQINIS
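test system = HEK293T-derived human Csn5 enzyme | amount = 0.24 nM Csn5 enzyme, final concentration | medium = Tris/NaCl/DTT buffer, pH 7.5 | schedule = 90 min reaction at room temperature | signal = FP | evaluation = inhibition of Csn5 cleavage, % | compound dosing = single dose of 12.5 µM compound with 0.25% DMSO | probe or stimulus = 10 nM SCFSkp2-Nedd8OG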
Scp1 inh = inhibitors of human Scp-1 phosphatase; Q9GZU7; Recombinant Scp1, phosphopeptide, malachite green phosphate absorbance; inhibition, % at 20 µM; 340,000 tested, 0.88% active;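 active = inhibition above about 50% at 20 µM, limit read from the data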
Target sequence (Q9GZU7 76-261 limits assumed): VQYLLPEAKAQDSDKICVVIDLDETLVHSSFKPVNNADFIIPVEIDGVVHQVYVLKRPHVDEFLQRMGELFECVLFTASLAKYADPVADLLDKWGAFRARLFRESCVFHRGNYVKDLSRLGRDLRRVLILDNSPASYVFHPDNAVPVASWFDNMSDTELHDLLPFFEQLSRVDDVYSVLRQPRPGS
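Assay system: SCP-1 catalytic fragment, aa 76-261 | Buffer or medium: Tris acetate buffer pH 5.5 with MgCl2 and Tween-20 | Compound: One concentration, 20 µM, with 1.0% DMSO | Also added: Phospho 17-mer peptide substrate | Signal: Absorbance at 630 nm | Incubation: 45 min enzyme reaction at room temperature | Measure: % inhibition of SCP-1 phosphate liberation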
STEP block = blocks human striatal-enriched tyrosine phosphatase | P54829 | recombinant STEP, OMFP fluorogenic substrate, fluorescence | inhibition, % at 20 µM | 360,000 tested, 0.25% active;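 active = inhibition at 20 µM, scaled per plate between control wells, above about 37%, limit read from the data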
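medium = Bis-Tris buffer pH 6.0, 2.5 mM DTT, 0.005% Tween 20 | test system = STEP (striatal-enriched tyrosine phosphatase) enzyme, cell-free | measure = normalized % inhibition | compound dosing = 20 µM, 1% DMSO | also added = 25 µM OMFP | schedule = reaction 20 min, ambient temperature | measured by = fluorescence read at 480 nm ex / 540 nm em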
LMPTP inh = LMPTP (human) inhibition | inhibition, % at 20 µM | P24666 | 360,000 tested, 0.22% active | recombinant LMPTP-A, OMFP fluorogenic substrate, fluorescence intensity;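 active = compounds that cut the enzyme signal by at least half of the control window in the single-dose screen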
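Test system – LMPTP-A enzyme · Amount – LMPTP-A at 0.625 nM final in the reaction · Buffer or medium – Bis-Tris pH 6.0, DTT, detergent · Reagent – OMFP 400 µM · Doses – single 20 µM dose · Schedule – reaction 50 min, room temperature, dark · Detection – fluorescence intensity of OMFP turnover product · Evaluation – percent inhibition versus substrate-only and uninhibited controls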
Scp1 confirm = Scp-1 (human) inhibition, single-dose confirmed; recombinant SCP-1 catalytic domain, phosphate release, malachite green absorbance; shares compounds with Scp1 inh; AID 540281; inhibition, % at 20 µM; 2,500 tested, 61% active
Scp-1 MG ctr = colorimetric interference in Scp-1 counter-screen; shares compounds with Scp1 inh; Colorimetric interference counterscreen, malachite green absorbance 630 nm; apparent inhibition (interference), % at 20 µM; 2,500 tested, under 10 active; AID 540313;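 also: compounds added after enzyme reaction finished so only phosphate colour detection is probed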
Scp1 DSF = Scp-1 (human) binding by thermal shift. 1,500 tested, 25% active. shares compounds with Scp1 inh. Recombinant SCP1, Sypro Orange thermal shift Tm. thermal shift relative to vanadate control, % at 40 µM;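 active = substances whose mean melting-temperature shift, as a percentage of the reference inhibitor's shift, reaches about 5.3%, limit read from the data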
Numbers stand for hits; - = inactive; . = no result given. Sampled rows, rich in hits. Any-hit rate of the full collection: about 2%.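 The calls were made as follows, unless noted: active = inhibition of at least 30% at 20 µM; inactive = the rest.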

SMILES | SUMO1-SIM PPI | DNMT1 inh | CSN deneddyl inh | Scp1 inh | STEP block | LMPTP inh | Scp1 confirm | Scp-1 MG ctr | others
Cc1nn(C)c(Cl)c1S(=O)(=O)N1CCC(CO)(CCc2ccccc2)CC1 | - | - | - | 80.8 | - | - | - | -
O=C(CN1C(=O)C2CC=CCC2C1=O)Nc1ccc(OC(F)(F)F)cc1 (stereo not drawn) | - | - | - | - | - | - | . | .
CC(=O)N1Cc2cc([N+](=O)[O-])ccc2Oc2ccccc21 | - | - | - | - | - | - | . | .
COc1ccc(-c2csc3nc(C(C)(C)C)oc(=O)c23)cc1OC | - | - | - | - | - | - | . | .
Cc1cccc(OCC(=O)Nc2ccncc2)c1C | - | - | - | 53 | - | - | - | -
O=c1oc2ccccc2c2c1ccc1ccccc12 | - | - | - | 80 | - | - | - | -
O=C1C=C(N2CCOCC2)c2cccc3cccc1c23 | - | - | - | . | - | - | . | .
Cc1cccc(N2CCN(c3ccc(NC(=O)/C=C(/C(=O)O)c4ccccc4)cc3)CC2)c1 | - | - | - | 58.0 | - | - | 71.5 | - | Scp1 DSF=-
Cc1cc(NC(=O)CSCC(=O)N(c2cccc(Cl)c2)C(C(=O)NC2CCCCC2)c2ccc(O)c(O)c2)no1 (stereo not drawn) | - | - | - | 50 | - | - | - | -
COc1ccccc1NC(=O)C(=N\O)/C(C)=N/O | - | - | - | 75 | - | - | 30 | - | Scp1 DSF=-
O=C(COc1ccc(S(=O)(=O)N2CCCC2)cc1)NCc1ccco1 | - | - | - | - | - | - | . | .
CCOc1ccc2nc(N3C(=O)/C(=C/c4ccccc4)NC3=S)sc2c1 | - | - | - | - | - | - | . | .
Cc1c(F)cccc1NC(=O)CCCCCC1NC(=O)NC1C (stereo not drawn) | - | - | - | - | - | - | - | -
O=C(Nc1ccc2nn(-c3ccccc3)nc2c1)c1ccc(Br)o1 | - | 76.0 | - | 92.7 | - | - | 90.2 | - | Scp1 DSF=-
COc1ccc(CC(=O)NNC(=O)c2nn(Cc3ccccc3)c(=O)c3ccccc23)cc1OC | - | - | - | - | - | - | . | .
CCOC(=O)C1CCN(C2CC(=O)N(c3ccc(OCC)cc3)C2=O)CC1 (stereo not drawn) | - | - | - | 52 | - | - | - | -
O=C(COC(=O)c1cc(-c2ccccc2Cl)nc2ccccc12)Nc1ncc(C(F)(F)F)cc1Cl | - | - | - | 50 | - | - | 36 | - | Scp1 DSF=-
O=C(CSc1nnc(-c2ccc(S(=O)(=O)N3CCCC3)cc2)o1)NCc1ccco1 | - | - | - | 62 | - | - | 43 | - | Scp1 DSF=-
C/C=C/C=C/C(=O)N1CC2(CC(c3cccc(NC(=O)/C=C/C)c3)=NO2)C[C@@H]1C(N)=O (stereo partly drawn) | - | - | - | 56 | - | - | - | -
O=C(CN1C(=O)c2ccccc2C1=O)NN1C(=O)c2ccccc2C1=O | - | - | - | 56 | - | - | - | -
Cc1nc(SCC(=O)Nc2c(C)nn(C)c2C)c2cnn(-c3ccccc3)c2n1 | - | - | - | - | - | - | . | .
CCOCc1cnc(C)nc1NCC(=O)c1c(C)n(C)c2ccc(OC)cc12 | - | - | - | 51 | - | - | - | -
CC(C)(C)C1CCC(OC(=O)CN2CCCCC2)CC1 (stereo not drawn) | - | - | - | - | - | - | . | .
CCN1C(=NCc2cc(OC)c(OC)c(OC)c2)N[C@@H](c2cccc(C(F)(F)F)c2)C(C(=O)OC)=C1C | - | - | - | - | - | - | . | .
Cn1c(CC(=O)NNC(=O)c2cccnc2)nc2ccccc21 | - | - | - | - | - | - | . | .
SMILES | SUMO1-SIM PPI | DNMT1 inh | CSN deneddyl inh | Scp1 inh | STEP block | LMPTP inh | Scp1 confirm | Scp-1 MG ctr | others
CC(C)NC(=O)N(C)C[C@H]1Oc2ccc(NS(=O)(=O)c3cn(C)cn3)cc2C(=O)N([C@H](C)CO)C[C@@H]1C | - | - | - | 82 | - | - | - | -
CC[n+]1c(/C=C/Nc2ccccc2)oc2ccccc21 | - | - | - | 99 | - | - | - | -
CC1=C(C(=O)Nc2ccc(C(=O)NCCCN3CCCCC3C)cc2)SCCO1 (stereo not drawn) | - | - | - | . | - | - | . | .
COc1ccc2ccccc2c1/C=N/NC(=O)c1cccc(Br)c1 | - | - | - | - | - | - | . | .
COCc1cc(C)c(C#N)c(=S)[nH]1 | - | - | - | 53 | - | - | - | -
O=C(NN=Cc1ccc([N+](=O)[O-])cc1)c1ccncc1 | - | - | - | - | - | - | . | .
Cc1cc(=O)[nH]c(-c2ccccc2OC(F)(F)F)n1 | - | - | - | - | - | - | . | .
O=C(NCc1ccc2c(c1)OCO2)c1ccccc1Cl | - | - | - | - | - | - | . | .
Cc1ccc(CC(=O)N/N=C/c2ccc(OC(=O)c3ccc([N+](=O)[O-])cc3)cc2)cc1 | - | - | - | 61 | - | - | 42 | - | Scp1 DSF=-
O=C1CCCN1CCCNC(=S)Nc1ccc(Nc2ccccc2)cc1 | - | - | - | - | - | - | . | .
Cc1cc(OCC[N+]2(C)CCCCC2)nc2ccccc12 | - | - | - | 102.4 | - | - | 89.9 | - | Scp1 DSF=-
CCCNC(=O)CS(=O)(=O)c1ccccc1 | - | - | - | - | - | - | . | .
C/C(=N/NC(=O)CNC(=O)Cc1ccc(Cl)cc1)c1ccco1 | - | - | - | - | - | - | . | .
O=C(Nc1nnc(C2CC2)s1)C1CC(=O)N(c2ccc3c(c2)OCCO3)C1 (stereo not drawn) | - | - | - | 61 | - | - | 56 | - | Scp1 DSF=-
